Screens from PubChem.
Sampled rows, rich in hits. Any-hit rate of the full collection: about 3.1%.
CTSL1 counter: counter-screen for PFM18AAP inhibitors: inhibitors of F. hepatica cathepsin L1 | recombinant F. hepatica cathepsin L1, Z-Leu-Arg-MCA fluorescence | inhibition, % at 5.96 µM | 0.49% of 300,000 active;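 active = inhibition above the mean of all tested compounds plus 3 SD, set per screening campaign, cut at about 17% in these data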;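 also: 0% = plate median of test compound wells and 100% = 1 µM Z-Phe-Ala-diazomethylketone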
core dimer inh: HCV core protein dimerization inhibition; TR-FRET GST/Flag-core106 dimerization, 1536-well; inhibition, % at 5 µM; 0.33% of 300,000 active; AID 1899;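 active = inhibition above the mean of all tested compounds plus 3 SD, set per screening campaign, cut at about 45% in these data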
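System: GST-tagged and Flag-tagged HCV core protein residues 1-106 / Input: core106 proteins, GST 13.5 nM and Flag 17 nM / Buffer or medium: KF-containing HEPES buffer, pH 7.45, DTT, CHAPS, BSA / Probe or stimulus: Eu-anti-GST and XL665-anti-Flag labelled anti-tag antibodies / Schedule: 4 h, 22.5 °C incubation / Technique: TR-FRET 671 and 617 nm emission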
Myeloid diff MLP: compounds promoting myeloid differentiation; 1% of 360,000 active; calls only at 10 µM; AID 624256; ER-HoxA9 myeloid progenitors, lysozyme-GFP differentiation, flow cytometry;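 active = normalized GFP-positive differentiation at or above the plate's own cutoff, the solvent-only control mean plus 3 SD; inconclusive = no clear call, values can overlap the other calls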;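 also: cells exposed to compound for four days before flow analysis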
NadD block: NadD (S. aureus) enzyme inhibition; purified NadD enzyme, colorimetric absorbance read-out; 0.78% of 360,000 active; inhibition, % at 20 µM; in the data active = inhibition above about 26%
PP5 inh: PP5 (human) phosphatase inhibition. P53041. inhibition, % at 6.7 µM. purified PP5c, OMFP substrate fluorescence. 0.18% of 320,000 active;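 active = inhibition above the campaign's mean inhibition across all tested compounds plus 3 SD, cut at about 9.5% in these data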;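 also: 0% = DMSO only and 100% = 100 µM cantharidin control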
Target sequence (P53041 whole entry, looked up): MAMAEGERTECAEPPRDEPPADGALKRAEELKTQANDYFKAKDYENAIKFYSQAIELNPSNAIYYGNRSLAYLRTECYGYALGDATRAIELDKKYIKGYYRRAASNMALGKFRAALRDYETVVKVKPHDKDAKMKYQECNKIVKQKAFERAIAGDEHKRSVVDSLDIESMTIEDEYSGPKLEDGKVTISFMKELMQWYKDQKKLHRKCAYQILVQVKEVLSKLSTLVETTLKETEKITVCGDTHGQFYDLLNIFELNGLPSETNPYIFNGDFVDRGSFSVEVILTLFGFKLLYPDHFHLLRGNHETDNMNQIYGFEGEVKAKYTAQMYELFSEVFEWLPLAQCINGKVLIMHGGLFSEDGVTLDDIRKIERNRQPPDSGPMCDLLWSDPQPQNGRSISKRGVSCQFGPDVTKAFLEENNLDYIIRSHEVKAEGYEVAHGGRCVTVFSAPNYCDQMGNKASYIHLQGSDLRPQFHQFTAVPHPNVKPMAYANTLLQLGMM
PP1 inh: blocks human PP1-alpha phosphatase, a PP5 counter-screen; 0.9% of 320,000 active; inhibition, % at 6.7 µM; purified PP1alpha, OMFP fluorescence; P62136;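 active = inhibition above the mean inhibition of all tested compounds plus 3 SD, computed separately for each screening campaign, cut at about 15% in these data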
PP1 confirm: confirmation of human PP1 phosphatase inhibitors. AID 2358. 52% of 1,900 active. shares compounds with PP1 inh. inhibition, % at 6.7 µM. purified PP1alpha, OMFP substrate fluorescence;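 active = mean PP1 inhibition above a set limit taken from the earlier primary screen, cut at about 15% in these data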
PP5 inh counter: inhibits human PP5 phosphatase in PP1 counter-screen. inhibition, % at 6.7 µM. AID 2360. shares compounds with PP1 inh. purified PP5c, OMFP fluorescence. 4% of 1,900 active;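 active = mean PP5 inhibition over triplicate wells above about 9.5% taken from the earlier PP1 screen, limit read from the data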
* hit, by the source's call.

For Cc1nnsc1-c1c(C(=O)N2CCOCC2)c(C)nn1-c1ccc(Cl)cc1 the results were CTSL1 counter 2, core dimer inh -4, Myeloid diff MLP inactive, NadD block 1, PP5 inh -1 and PP1 inh 0.
`CCCS(=O)(=O)NC(=O)C1(C)CCCN(C(=O)/C=C/c2ccccc2)C1` (stereo not given) gave Myeloid diff MLP inactive and NadD block -3.
Cc1ccc(Cl)c2c(N=Nc3ccccc3)c(O)[nH]c12 was read as Myeloid diff MLP inactive and NadD block 0.
CCS(=O)(=O)c1nc(S(=O)(=O)c2ccc(C)cc2)c(N2CCOCC2)s1 was read as CTSL1 counter -1, core dimer inh 0, Myeloid diff MLP inactive, NadD block -5, PP5 inh 1 and PP1 inh 4.
`Cc1nnc2c(NC3CCCCC3)nc3ccccc3n12` gave CTSL1 counter 1, core dimer inh 1, Myeloid diff MLP inactive, NadD block -3, PP5 inh -2 and PP1 inh -2.
For CCOC(=O)c1c(C)[nH]c(C(=O)OCC(=O)NCc2ccc(C)cc2)c1C the results were Myeloid diff MLP inactive, NadD block -9, PP5 inh 1, PP1 inh 19*, PP1 confirm 12 and PP5 inh counter -5.
Screening COc1cc(N(Cc2ccccc2)Cc2ccccc2)c2ncn(C(C)C)c2c1 returned Myeloid diff MLP inactive, NadD block 4, PP5 inh 0 and PP1 inh 0.
Screening COc1cc(C(CC(=O)Nc2ccc(C)cn2)N2Cc3ccccc3C2=O)cc(OC)c1OC (stereo not given) returned CTSL1 counter -6, core dimer inh -14, Myeloid diff MLP inactive, NadD block -4, PP5 inh 0 and PP1 inh 1.
COc1ccc(C(=O)N2CCCCC2c2cc(C(=O)Nc3cccc(C#N)c3)no2)cc1 (stereo not given) was read as Myeloid diff MLP inactive and NadD block -5.
Screening CCOC(=O)c1ccc(NC(=O)COc2ccc(-n3cnnn3)cc2)cc1 returned CTSL1 counter 7, core dimer inh 58*, Myeloid diff MLP inactive, NadD block 9, PP5 inh 1, PP1 inh 20*, PP1 confirm 5 and PP5 inh counter -6.
`CCOc1ccc(C2NC(=O)Cc3cc(OC)c(OC)cc32)cc1` (stereo not given) gave CTSL1 counter -2, core dimer inh -2, Myeloid diff MLP inactive, NadD block -4, PP5 inh -1, PP1 inh 24*, PP1 confirm -2 and PP5 inh counter 1.
For COc1ccc(-c2nn(C)c(=O)c3ccccc23)cc1NC(=O)Cn1nc(-c2ccccc2)c2ccccc2c1=O the results were CTSL1 counter 1, core dimer inh 37, Myeloid diff MLP inactive, NadD block 13, PP5 inh 3, PP1 inh 24*, PP1 confirm 18* and PP5 inh counter -2.
Cc1ccc(/C=N/n2c(-c3ccc(Cl)cc3)n[nH]c2=S)s1 was read as CTSL1 counter 2, core dimer inh 1, Myeloid diff MLP inactive, NadD block 15, PP5 inh 2, PP1 inh 20*, PP1 confirm 10 and PP5 inh counter -4.
Cc1c(CCOC(=O)C23CC4CC(CC(C)(C4)C2)C3)sc[n+]1CC(=O)c1ccccc1 was read as CTSL1 counter -1, core dimer inh -6, Myeloid diff MLP inactive, NadD block 15, PP5 inh 0, PP1 inh 20*, PP1 confirm -7 and PP5 inh counter -5.
For CCCCCCSc1cccc(-c2nc3cc(C)ccn3c2NC2CCCCC2)c1 the results were CTSL1 counter 0, core dimer inh -4, Myeloid diff MLP inactive, NadD block 9, PP5 inh 4, PP1 inh 19*, PP1 confirm 4 and PP5 inh counter 0.
